Test results taken from ChEMBL document CHEMBL4385611, “Difluoromethylene at the γ-Lactam α-Position Improves 11-Deoxy-8-aza-PGE1 Series EP4 Receptor Binding and Activity: 11-Deoxy-10,10-difluoro-8-aza-PGE1 Analog (KMN-159) as a Potent EP4 Agonist” (J Med Chem, 2019).
Values after ≈ are worked out from the molar mass of the structure shown.

Key:
[1] = target: T1, Cytochrome P450 3A (Homo sapiens, UniProt P08684+P20815+Q9HB55+P24462); assay: Inhibition of CYP3A in human liver microsomes using testosterone as substrate at 10 uM after 10 mins by HPLC-MS/MS analysis; type: ADME
[2] = Intrinsic clearance in human hepatocytes at 0.1 uM by HPLC-MS/MS analysis; type: ADME, cell-based, Hepatocyte
[3] = Half-life in human liver microsomes at 0.1 uM by HPLC-MS/MS analysis; type: ADME, Microsome
[4] = Genotoxicity in Salmonella typhimurium TA1537 at 0.6 to 100 uM after 96 hrs by photometry analysis; type: toxicity; conditions: salmonella enterica subsp. enterica serovar typhimurium
[5] = target: Cytochrome P450 2D6 (Homo sapiens, UniProt P10635); assay: Inhibition of CYP2D6 in human liver microsomes using dextromethorphan as substrate at 10 uM after 10 mins by HPLC-MS/MS analysis; type: ADME
[6] = target: T2, Cytochrome P450 2C8 (Homo sapiens, UniProt P10632); assay: Inhibition of CYP2C8 in human liver microsomes using paclitaxel as substrate at 10 uM after 10 mins by HPLC-MS/MS analysis; type: ADME
T2 sequence (P10632 whole entry): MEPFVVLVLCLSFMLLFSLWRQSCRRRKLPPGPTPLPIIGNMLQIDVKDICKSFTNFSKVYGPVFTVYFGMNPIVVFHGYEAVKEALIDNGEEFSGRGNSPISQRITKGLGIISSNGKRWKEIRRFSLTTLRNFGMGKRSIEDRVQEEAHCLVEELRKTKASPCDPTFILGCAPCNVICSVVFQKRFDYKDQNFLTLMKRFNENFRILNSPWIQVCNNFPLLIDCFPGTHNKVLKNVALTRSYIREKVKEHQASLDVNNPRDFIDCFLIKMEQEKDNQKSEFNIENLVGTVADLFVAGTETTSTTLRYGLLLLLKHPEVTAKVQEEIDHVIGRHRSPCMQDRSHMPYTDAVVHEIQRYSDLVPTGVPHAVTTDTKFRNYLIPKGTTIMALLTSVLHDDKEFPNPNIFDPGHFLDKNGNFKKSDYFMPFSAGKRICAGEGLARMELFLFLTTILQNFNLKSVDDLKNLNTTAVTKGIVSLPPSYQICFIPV

[7] = target: T3, Prostaglandin E2 receptor EP2 subtype (Homo sapiens, UniProt P43116); assay: Agonist activity at human EP2 receptor expressed in HEK293T/17 cells assessed as increase in GalphaS-mediated CREB activation measured after 6 to 24 hrs by SEAP reporter gene-based chemiluminescence assay; type: functional, cell-based
[8] = Mutagenicity in Salmonella typhimurium TA1537 after 96 hrs in absence of rat liver S9 fraction by Ames test; type: toxicity; conditions: salmonella enterica subsp. enterica serovar typhimurium, s9, 96 h
[9] = Mutagenicity in Salmonella typhimurium TA98 after 96 hrs in absence of rat liver S9 fraction by Ames test; type: toxicity; conditions: salmonella enterica subsp. enterica serovar typhimurium, s9, 96 h
[10] = target: T3, Prostaglandin E2 receptor EP2 subtype; assay: Agonist activity at human EP2 receptor expressed in HEK293T/17 cells assessed as increase in intracellular cAMP level at 10 uM incubated for 30 mins by ELISA relative to control; type: functional, cell-based
[11] = Mutagenicity in Salmonella typhimurium TA1535 after 96 hrs in absence of rat liver S9 fraction by Ames test; type: toxicity; conditions: salmonella enterica subsp. enterica serovar typhimurium, s9, 96 h
[12] = Efflux ratio of apparent permeability from basolateral to apical side over apical to basolateral side in human Caco2 cells at 5 uM after 120 mins by LC-MS/MS analysis; type: ADME, cell-based; conditions: Caco-2
[13] = Apparent permeability across basolateral to apical side in human Caco2 cells at 5 uM after 120 mins by LC-MS/MS analysis; type: ADME, cell-based; conditions: Caco-2
[14] = test system: CHO-K1; assay: Clastogenic activity in CHOK1 cells after 4 hrs in presence of S9 fraction by micronucleus assay; type: toxicity, cell-based, Cricetulus griseus; conditions: chinese hamster, s9, 4 h
[15] = Intrinsic clearance in human liver microsomes at 0.1 uM by HPLC-MS/MS analysis; type: ADME, Microsome; conditions: read-out: CLH
[16] = target: T4, Prostaglandin E2 receptor EP3 subtype (Homo sapiens, UniProt P43115); assay: Displacement of [3H]PGE2 from human recombinant EP3 receptor expressed in HEK293 cell membranes after 120 mins by liquid scintillation counting method
T4 sequence (P43115 whole entry): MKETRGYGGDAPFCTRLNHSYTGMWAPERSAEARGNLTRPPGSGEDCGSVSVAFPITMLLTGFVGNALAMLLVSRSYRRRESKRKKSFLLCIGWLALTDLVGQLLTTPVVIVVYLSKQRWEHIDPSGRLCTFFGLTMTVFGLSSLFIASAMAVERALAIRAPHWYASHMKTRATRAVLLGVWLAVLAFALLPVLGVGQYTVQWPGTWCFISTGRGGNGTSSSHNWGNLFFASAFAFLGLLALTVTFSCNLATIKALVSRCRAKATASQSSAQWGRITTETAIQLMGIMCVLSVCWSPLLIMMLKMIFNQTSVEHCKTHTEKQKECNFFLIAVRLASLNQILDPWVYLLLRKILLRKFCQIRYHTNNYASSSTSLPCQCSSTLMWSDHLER

[17] = target: T3, Prostaglandin E2 receptor EP2 subtype; assay: Displacement of [3H]PGE2 from human recombinant EP2 receptor expressed in HEK293 cell membranes after 120 mins by liquid scintillation counting method
[18] = Mutagenicity in Salmonella typhimurium TA1535 after 96 hrs in presence of rat liver S9 fraction by Ames test; type: toxicity, subcellular; conditions: salmonella enterica subsp. enterica serovar typhimurium, s9, 96 h
[19] = Genotoxicity in Salmonella typhimurium TA98 at 0.6 to 100 uM after 96 hrs by photometry analysis; type: toxicity; conditions: salmonella enterica subsp. enterica serovar typhimurium
[20] = target: Cytochrome P450 2C19 (Homo sapiens, UniProt P33261); assay: Inhibition of CYP2C19 in human liver microsomes using omeprazole as substrate at 10 uM after 10 mins by HPLC-MS/MS analysis; type: ADME
[21] = target: Prostaglandin E2 receptor EP4 subtype (Homo sapiens, UniProt P35408); assay: Agonist activity at human EP4 receptor expressed in HEK293T/17 cells assessed as increase in GalphaS-mediated CREB activation measured after 6 to 24 hrs by SEAP reporter gene-based chemiluminescence assay; type: functional, cell-based
[22] = target: Voltage-gated inwardly rectifying potassium channel KCNH2 (Homo sapiens, UniProt Q12809); assay: Inhibition of human ERG expressed in CHOK1 cells assessed as reduction in tail current amplitude by automated patch-clamp method; type: cell-based
[23] = target: T1, Cytochrome P450 3A; assay: Inhibition of CYP3A in human liver microsomes using midazolam as substrate at 10 uM after 10 mins by HPLC-MS/MS analysis; type: ADME
[24] = Aqueous solubility of the compound in pH 7.4 phosphate-buffered saline at 200 uM after 24 hrs by shake-flask method; type: physicochemical
[25] = Efflux ratio of apparent permeability across basolateral to apical over apical to basolateral side in MDCK-MDR1 cells; type: ADME, cell-based, Canis lupus familiaris; conditions: dog
[26] = Apparent permeability across basolateral to apical side in MDCK-MDR1 cells assessed as drug recovery; type: ADME, cell-based, Canis lupus familiaris; conditions: dog, read-out: Drug recovery
[27] = Apparent permeability across apical to basolateral side in MDCK-MDR1 cells assessed as drug recovery; type: ADME, cell-based, Canis lupus familiaris; conditions: dog, read-out: Drug recovery
[28] = Chemical stability in PBS buffer at pH 7.4 assessed as compound recovery at 4 degC; type: physicochemical
Method in brief: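 Compound solution in PBS, pH 7.4, held at 4 °C, tested as plain aqueous solution and after autoclaving. A separate sample was exposed to Co-60 gamma irradiation. Read-out is percent of compound recovered.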

T3 sequence (P43116 whole entry): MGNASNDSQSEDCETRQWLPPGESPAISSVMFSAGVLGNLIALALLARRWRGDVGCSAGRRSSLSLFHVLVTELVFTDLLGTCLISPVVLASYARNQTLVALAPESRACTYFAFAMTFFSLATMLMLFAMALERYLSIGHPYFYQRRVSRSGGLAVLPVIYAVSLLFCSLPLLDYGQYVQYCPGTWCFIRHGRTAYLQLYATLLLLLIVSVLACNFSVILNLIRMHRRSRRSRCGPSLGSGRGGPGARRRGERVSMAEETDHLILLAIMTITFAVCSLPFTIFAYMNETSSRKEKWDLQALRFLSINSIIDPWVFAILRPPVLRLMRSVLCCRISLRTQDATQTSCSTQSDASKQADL
Prostaglandin E2 receptor EP4 subtype, sequence (P35408 whole entry): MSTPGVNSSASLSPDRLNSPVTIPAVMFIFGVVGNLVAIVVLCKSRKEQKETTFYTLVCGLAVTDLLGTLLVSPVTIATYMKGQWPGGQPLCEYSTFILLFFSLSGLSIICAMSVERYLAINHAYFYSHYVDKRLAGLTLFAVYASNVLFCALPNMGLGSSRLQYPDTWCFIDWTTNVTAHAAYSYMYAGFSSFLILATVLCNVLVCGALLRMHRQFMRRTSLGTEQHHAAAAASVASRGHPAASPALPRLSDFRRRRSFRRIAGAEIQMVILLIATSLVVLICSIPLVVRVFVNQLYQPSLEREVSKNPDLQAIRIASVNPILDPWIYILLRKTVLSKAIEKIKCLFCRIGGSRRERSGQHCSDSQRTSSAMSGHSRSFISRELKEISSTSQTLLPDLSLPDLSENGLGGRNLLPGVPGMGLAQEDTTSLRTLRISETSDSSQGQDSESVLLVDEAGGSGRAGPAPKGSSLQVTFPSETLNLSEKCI
Cytochrome P450 2C19, sequence (P33261 whole entry): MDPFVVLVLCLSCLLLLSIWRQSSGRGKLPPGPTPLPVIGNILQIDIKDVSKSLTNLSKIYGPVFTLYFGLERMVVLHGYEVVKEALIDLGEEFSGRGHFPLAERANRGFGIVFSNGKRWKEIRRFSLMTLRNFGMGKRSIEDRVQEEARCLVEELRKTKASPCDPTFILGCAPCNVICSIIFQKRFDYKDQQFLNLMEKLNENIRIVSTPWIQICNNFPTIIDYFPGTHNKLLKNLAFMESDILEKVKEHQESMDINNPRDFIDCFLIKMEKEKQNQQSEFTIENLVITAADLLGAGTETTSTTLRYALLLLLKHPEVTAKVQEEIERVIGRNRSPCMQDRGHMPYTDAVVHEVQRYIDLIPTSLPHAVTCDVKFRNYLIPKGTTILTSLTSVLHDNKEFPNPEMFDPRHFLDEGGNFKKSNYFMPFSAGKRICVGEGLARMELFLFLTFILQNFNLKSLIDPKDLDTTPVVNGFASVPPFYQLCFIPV
Voltage-gated inwardly rectifying potassium channel KCNH2, sequence (Q12809 whole entry): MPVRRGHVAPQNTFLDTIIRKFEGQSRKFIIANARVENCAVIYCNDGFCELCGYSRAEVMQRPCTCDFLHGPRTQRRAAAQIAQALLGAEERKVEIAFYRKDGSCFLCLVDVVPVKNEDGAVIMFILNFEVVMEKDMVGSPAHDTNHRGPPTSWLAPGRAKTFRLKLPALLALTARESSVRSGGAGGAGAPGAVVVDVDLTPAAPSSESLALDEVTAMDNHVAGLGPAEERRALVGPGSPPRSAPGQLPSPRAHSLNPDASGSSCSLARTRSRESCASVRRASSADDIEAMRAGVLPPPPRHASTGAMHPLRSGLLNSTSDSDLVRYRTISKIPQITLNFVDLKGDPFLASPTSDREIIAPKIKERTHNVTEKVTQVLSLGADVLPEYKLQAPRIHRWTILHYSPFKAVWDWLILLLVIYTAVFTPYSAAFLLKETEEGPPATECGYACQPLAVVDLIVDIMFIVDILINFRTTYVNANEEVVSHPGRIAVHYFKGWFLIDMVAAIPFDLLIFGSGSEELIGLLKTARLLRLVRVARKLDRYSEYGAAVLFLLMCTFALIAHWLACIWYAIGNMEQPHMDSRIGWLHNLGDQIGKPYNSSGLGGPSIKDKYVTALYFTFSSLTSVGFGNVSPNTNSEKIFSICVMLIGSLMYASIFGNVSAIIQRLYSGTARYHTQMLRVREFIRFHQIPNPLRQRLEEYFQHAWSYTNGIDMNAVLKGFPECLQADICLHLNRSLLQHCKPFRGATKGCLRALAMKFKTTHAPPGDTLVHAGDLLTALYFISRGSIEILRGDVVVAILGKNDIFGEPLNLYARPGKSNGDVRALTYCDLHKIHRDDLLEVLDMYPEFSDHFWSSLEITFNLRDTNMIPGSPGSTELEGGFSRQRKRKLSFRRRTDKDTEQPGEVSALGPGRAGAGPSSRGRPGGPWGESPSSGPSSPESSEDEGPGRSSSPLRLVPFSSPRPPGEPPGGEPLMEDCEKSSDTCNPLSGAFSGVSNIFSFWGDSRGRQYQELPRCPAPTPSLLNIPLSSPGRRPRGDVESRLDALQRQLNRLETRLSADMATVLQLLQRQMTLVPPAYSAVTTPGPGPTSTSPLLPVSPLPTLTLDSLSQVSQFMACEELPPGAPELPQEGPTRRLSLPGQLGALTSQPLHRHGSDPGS
Cytochrome P450 2D6, sequence (P10635 whole entry): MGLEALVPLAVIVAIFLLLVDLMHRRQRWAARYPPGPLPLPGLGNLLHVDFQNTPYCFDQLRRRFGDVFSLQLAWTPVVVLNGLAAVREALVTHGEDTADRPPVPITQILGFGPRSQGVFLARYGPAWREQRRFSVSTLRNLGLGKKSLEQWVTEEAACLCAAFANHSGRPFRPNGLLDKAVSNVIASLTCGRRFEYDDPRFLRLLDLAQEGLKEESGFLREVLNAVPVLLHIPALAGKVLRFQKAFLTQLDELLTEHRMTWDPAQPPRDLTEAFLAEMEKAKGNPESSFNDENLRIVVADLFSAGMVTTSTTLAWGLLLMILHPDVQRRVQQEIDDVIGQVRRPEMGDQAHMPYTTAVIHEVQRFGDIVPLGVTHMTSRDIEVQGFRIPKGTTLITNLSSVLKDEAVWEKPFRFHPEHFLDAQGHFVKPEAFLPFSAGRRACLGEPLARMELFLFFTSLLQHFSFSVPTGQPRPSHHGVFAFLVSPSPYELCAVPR

| Structure (SMILES) | inhibition (INH) [1] | CLH [2] [µL/min/10^6 cells] | half-life at 0.1 µM [3] [h] | Activity [4] | inhibition (INH) [5] | inhibition (INH) [6] | EC50 [7] [µM] | Activity [8] | Activity [9] | Activity [10] [%] | Activity [11] | efflux ratio at 2 h, 5 µM [12] | Papp B→A at 2 h, 5 µM [13] [×10⁻⁶ cm/s] | Activity [14] | microsomal CLint at 0.1 µM [15] [µL/min/mg] | Ki [16] [µM] | Ki [17] [µM] | Activity [18] | Activity [19] | inhibition (INH) [20] | further results |
| --- | --- | --- | --- | --- | --- | --- | --- | --- | --- | --- | --- | --- | --- | --- | --- | --- | --- | --- | --- | --- | --- |
| CCC#CC[C@H](C)[C@H](O)/C=C/[C@H]1CCC(=O)N1CCCCCCC(=O)O | Not Active | < 8.2 | > 1 | Non-Toxic | Not Active | Not Active | > 10 | Non-Toxic | Non-Toxic | < 50 | Non-Toxic | 1.6 | 10.1 | Non-Toxic | < 116 | 0.88 | 12.2 | Non-Toxic | Non-Toxic | Not Active | EC50 [21]: 0.476 nM; IC50 [22]: 29 µM; inhibition (INH) [23]: Not Active; solubility thermodynamic at 24 h, 200 µM [24]: 192 µM (≈ 69.9 µg/mL) |
| CCC#CC[C@H](C)[C@H](O)/C=C/[C@H]1CC(F)(F)C(=O)N1CCCCCCC(=O)O | Not Active | < 8.2 | > 1 | Non-Toxic | Not Active | Not Active | 7.36 | Non-Toxic | Non-Toxic | < 50 | Non-Toxic | 1.5 | 14.5 | Non-Toxic | < 116 | 0.258 | 4.97 | Non-Toxic | Non-Toxic | Not Active | efflux ratio [25]: 20; recovery [26]: 93%; EC50 [21]: 0.088 nM; IC50 [22]: 25.9 µM; inhibition (INH) [23]: Not Active; recovery [27]: 84%; solubility thermodynamic at 24 h, 200 µM [24]: 197 µM (≈ 78.7 µg/mL); Drug recovery [28]: 100% |
